Molecules are shown by their SMILES. The source made the active and inactive calls. No cut-off for these calls is given here.

The source of these data is ChEMBL document CHEMBL1154045, “In vitro and in vivo anticancer activity of 2-deacetoxytaxinine J and synthesis of novel taxoids and their in vitro anticancer activity” (Eur J Med Chem, 2009).

One assay has as its system A2780 ADR. In words: Reversal of P-gp-mediated multidrug resistance in human 2780AD cells assessed as vincristine accumulation. The format is cell-based.
A further assay has as its system HEK293. In words: Cytotoxicity against HEK293 cells after 18 hrs by MTT assay. The format is cell-based. The conditions noted are these: Homo sapiens, HEK293, 18 h. The essentials: (§1)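 MTT assay: 1 × 10⁴ cells/well seeded in DMEM with 10% FBS and held 24 h at 37 °C in a CO₂ incubator. Compounds were diluted in culture medium and added alongside a vehicle control. After 18 h of exposure, MTT (5 mg/mL stock) was added and plates were incubated a further 4 h.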

In a further assay the test system is MDA-MB-231. In words: Anticancer activity against estrogen-receptor-negative human MDA-MB-231 cells after 18 hrs by MTT assay. The format is functional, cell-based. The following applies: MDA-MB-231, 18 h. The essentials:
as §1
(Tetrazolium assays rely on reduction of a dye to a coloured formazan, in cell work by metabolically active cells.)

The next assay concerns MCF7. In words: Anticancer activity against estrogen-positive human MCF7 cells after 18 hrs by MTT assay. The format is functional, cell-based. The following applies: MCF7, 18 h. The essentials: as §1
Another assay concerns Rattus norvegicus. In words: Antitumor activity against DMBA-induced mammary tumor in Sprague-Dawley rat assessed as tumor regression at 10 mg/kg, po administered for 30 days. The format is functional, organism-based. Further details: dose 10 mg/kg.

On to `COc1ccc(CCN(C)CCCC(C#N)(c2ccc(OC)c(OC)c2)C(C)C)cc1OC` (stereo not given), for which the Activity with A2780 ADR stood at 254%.
For the compound `C=C1[C@@H](OC(=O)Cc2ccccn2)C[C@H](OC(C)=O)[C@]2(C)[C@@H]1C[C@@H]1C[C@H](OC(C)=O)C(C)=C([C@@H](OC(C)=O)[C@@H]2OC(C)=O)C1(C)C`, the IC50 (as a rule, the concentration that inhibits the measured activity by half) in the assay with HEK293 is more than 50 µM; with MDA-MB-231, more than 50 µM; in the assay on MCF7, 28 µM.
With `C=C1[C@@H](OC(=O)c2cccnc2)C[C@H](OC(C)=O)[C@]2(C)[C@@H]1C[C@@H]1C[C@H](OC(C)=O)C(C)=C([C@@H](OC(C)=O)[C@@H]2OC(C)=O)C1(C)C`, the IC50 in the assay on HEK293, with MDA-MB-231 and with MCF7 was more than 50 µM each time.
Take `C=C1[C@H]2C[C@@H]3C[C@H](OC(C)=O)C(C)=C([C@@H](OC(C)=O)[C@H](OC(C)=O)[C@]2(C)[C@@H](OC(C)=O)C[C@@H]1O)C3(C)C`: the IC50 in the assay with HEK293, with MDA-MB-231 and with MCF7 was more than 50 µM throughout.
On to `C=C1[C@@H](OC(=O)CCc2cccnc2)C[C@H](OC(C)=O)[C@]2(C)[C@@H]1C[C@@H]1C[C@H](OC(C)=O)C(C)=C([C@@H](OC(C)=O)[C@@H]2OC(C)=O)C1(C)C`, for which the IC50 in the assay on HEK293 is more than 50 µM; with MDA-MB-231, more than 50 µM; with MCF7, 39 µM.
Compound `CC(=O)O[C@H]1C(=O)[C@@]2(C)[C@H]([C@H](OC(=O)c3ccccc3)[C@]3(O)C[C@H](OC(=O)[C@H](O)[C@@H](NC(=O)c4ccccc4)c4ccccc4)C(C)=C1C3(C)C)[C@]1(OC(C)=O)CO[C@@H]1C[C@@H]2O` [PACLITAXEL] returned an IC50 in the assay with HEK293 of 43 µM. In other words, the double-digit micromolar range.
As for `C=C1[C@@H](OC(=O)CCc2ccccc2)C[C@H](OC(C)=O)[C@]2(C)[C@@H]1C[C@@H]1C[C@H](OC(C)=O)C(C)=C([C@@H](OC(C)=O)[C@@H]2OC(C)=O)C1(C)C`, the IC50 in the assay on HEK293 was determined as 10 µM; with MDA-MB-231, 20 µM; in the assay with MCF7 it was 15 µM.
With `C=C1[C@@H](OC(=O)/C=C/c2ccccc2)C[C@H](OC(C)=O)[C@]2(C)[C@@H]1C[C@@H]1C[C@H](OC(C)=O)C(C)=C([C@@H](OC(C)=O)[C@@H]2OC(C)=O)C1(C)C`, the outcome in the assay on Rattus norvegicus was Active. For the same compound, the Activity in the assay with A2780 ADR came to 266%. The half-inhibitory concentration (IC50) in the assay on HEK293 is more than 50 µM; in the assay with MDA-MB-231, 10 µM; with MCF7, 20 µM.
As to `C=C1[C@@H](OC(=O)/C=C/c2cccnc2)C[C@H](OC(C)=O)[C@]2(C)[C@@H]1C[C@@H]1C[C@H](OC(C)=O)C(C)=C([C@@H](OC(C)=O)[C@@H]2OC(C)=O)C1(C)C`, the half-maximal inhibitory concentration (IC50) with HEK293 was more than 50 µM; in the assay with MDA-MB-231, more than 50 µM; in the assay on MCF7, 34 µM.
For `CC/C(=C(\c1ccccc1)c1ccc(OCCN(C)C)cc1)c1ccccc1` [TAMOXIFEN], the figures for the IC50 with MDA-MB-231 and in the assay on MCF7 were 24 µM and 12 µM, respectively.
As to `C=C1[C@@H](OC(=O)[C@@H](O)[C@H](O)c2ccccc2)C[C@H](OC(C)=O)[C@]2(C)[C@@H]1C[C@@H]1C[C@H](OC(C)=O)C(C)=C([C@@H](OC(C)=O)[C@@H]2OC(C)=O)C1(C)C`, the IC50 in the assay with HEK293 is more than 50 µM; in the assay with MDA-MB-231, 13 µM; in the assay on MCF7 it was more than 50 µM.
